Results reported in ChEMBL document CHEMBL6134766, “Design, synthesis, and evaluation of benzhydrylpiperazine-based novel dual COX-2/5-LOX inhibitors with anti-inflammatory and anti-cancer activity” (RSC Med Chem, 2025).
The source made the active and inactive calls. The calls are words filed in the database; no cut-off is given here.

Columns and labels:
[1] = biological target: T1, Polyunsaturated fatty acid 5-lipoxygenase (Homo sapiens, UniProt P09917); assay: Inhibition of 5-LOX (unknown origin) using arachidonic acid as substrate preincubated for 5 mins followed by substrate addition measured after 10 mins by spectrophotometry
T1 sequence (P09917 whole entry): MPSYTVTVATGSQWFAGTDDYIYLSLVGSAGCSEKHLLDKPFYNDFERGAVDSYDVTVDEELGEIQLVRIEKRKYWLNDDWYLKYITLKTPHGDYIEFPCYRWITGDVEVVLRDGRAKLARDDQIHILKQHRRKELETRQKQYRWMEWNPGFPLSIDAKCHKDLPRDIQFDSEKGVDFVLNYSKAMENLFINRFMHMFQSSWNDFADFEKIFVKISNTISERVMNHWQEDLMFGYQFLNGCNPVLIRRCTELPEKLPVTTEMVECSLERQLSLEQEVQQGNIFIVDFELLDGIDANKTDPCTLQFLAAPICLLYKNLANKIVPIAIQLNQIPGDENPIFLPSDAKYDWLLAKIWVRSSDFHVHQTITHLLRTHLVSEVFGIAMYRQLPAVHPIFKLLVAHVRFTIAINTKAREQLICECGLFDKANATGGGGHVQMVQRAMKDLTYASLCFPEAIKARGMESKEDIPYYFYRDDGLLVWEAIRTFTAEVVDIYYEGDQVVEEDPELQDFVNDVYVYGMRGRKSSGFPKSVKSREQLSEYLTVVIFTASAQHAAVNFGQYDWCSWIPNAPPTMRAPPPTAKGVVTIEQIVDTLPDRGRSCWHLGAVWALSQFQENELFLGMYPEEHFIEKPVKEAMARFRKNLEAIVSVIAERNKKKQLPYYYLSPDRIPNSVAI

[2] = system: Rattus norvegicus; assay: Anti-inflammatory activity in carrageenan-induced paw edema Wistar rat model assessed as swelling thickness of paw at 5 mg/kg, po measured after 2 hrs by digital vernier caliper (reference value: 8.65 +/- 0.53 millimeter); type: functional
[3] = Toxicity in fasting Wistar rat assessed as ulcer index at 5 mg/kg, po via gavage treated for 3 days consecutively by H and E staining based analysis (reference value: 0); type: organism-based; settings: in vivo, 72 h, time 3 day
How it was run: (§1)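 Fasted rats, n = 6/group, gavaged once daily for 3 days in 0.3% Na CMC (vehicle control 0.3% CMC); killed under anaesthesia 6 h after day-3 dose; stomachs saline-washed, mucosa examined with hand lens; ulcer score, index and % ulceration by reported scoring; some stomachs formalin-fixed, H&E stained.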

[4] = system: Rattus norvegicus; assay: Anti-inflammatory activity in carrageenan-induced paw edema Wistar rat model assessed as decrease in IL-6 level in paw tissue at 5 to 20 mg/kg, po measured for 6 hrs by ELISA; type: functional, organism-based; settings: dose 5-20 mg/kg
How it was run: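 Paw tissue taken from carrageenan-edema rats dosed orally at 5, 10 or 20 mg kg−1. Tissue rinsed in PBS pH 7.4, minced, homogenized, filtered and centrifuged at 2000 rpm for 20 min at 4 °C. Supernatant assayed by ELISA for PGE2, IL-6, TNF-α and IL-10. Data as mean ± SD.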

[5] = system: Rattus norvegicus; assay: Anti-inflammatory activity in arachidonic acid-induced paw edema Wistar rat model assessed as protection against swelling thickness of paw at 20 mg/kg, po measured after 1 hr by digital vernier caliper (reference value: 0 %); type: functional
[6] = Toxicity in fasting Wistar rat assessed as ulcer index at 20 mg/kg, po via gavage treated for 3 days consecutively by H and E staining based analysis (reference value: 0); type: organism-based; settings: in vivo, 72 h, time 3 day; how it was run: as §1
[7] = Toxicity in Wistar rat assessed as change in serum AST level at 20 mg/kg, po; type: organism-based; settings: in vivo
How it was run: (§2)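 Rats dosed orally in 0.3% Na CMC; retro-orbital blood clotted at room temperature, serum separated at 2000 rpm, 20 min, 4 °C; ALT, AST, creatinine and urea by commercial kits; n = 6 per group, mean ± SD; Tukey test after repeated-measures one-way ANOVA.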

[8] = Acute toxicity in female Wistar rat assessed as drug tolerance up to 500 mg/kg, po measured for 14 days; type: organism-based; settings: in vivo, 336 h, time 14 day
How it was run: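 Followed OECD 423 guideline in healthy female Wistar rats weighing 200–250 g. Animals were housed at 25 ± 2 °C and 45–60% RH on a 12 h light/dark cycle, with free access to water and food.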

[9] = Toxicity in Wistar rat assessed as change in serum creatinine level at 20 mg/kg, po; type: organism-based; settings: in vivo; how it was run: as §2
[10] = AUC (0 to 24 hrs) in male Wistar rat at 10 mg/kg, po measured up to 24 hrs by HPLC analysis; type: ADME, organism-based; settings: in vivo
How it was run: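 Healthy male Wistar rats (200–250 g, n = 5), fasted overnight, given a single oral dose of 10 mg kg−1 in 0.3% sodium CMC. Blood collected under anaesthesia at 0, 0.5, 1, 2, 4, 8, 16 and 24 h into heparinized tubes. Plasma extracted with MeOH and analysed by HPLC (MeOH:H2O 85:15, detection at 254 nm) against a standard calibration curve. Parameters from a non-compartmental extravascular model.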

[11] = system: COLO 205; assay: Cytotoxicity against human COLO 205 cells assessed as growth inhibition incubated for 48 hrs by SRB assay; settings: COLO 205, 48 h
[12] = system: Drosophila; assay: Anti-cancer activity in Drosophila harboring UAS-Ras V12 mutant assessed as increase in early pupal developmental differentiation at 10 to 50 uM, po; type: functional, organism-based; settings: dose 10-50 µM
How it was run: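 UAS-RasV12 glial glioblastoma model (repo-GAL4/UAS-RasV12) in Drosophila, with Oregon R+ wild-type flies as control. Flies reared at 24 ± 1 °C on standard corn food containing compound at 10 or 50 μM. Percent of animals at each developmental stage (third instar larva, pupa) scored. Significance by Tukey's multiple comparisons test.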

[13] = system: Drosophila; assay: Toxicity in wild-type Drosophila assessed as eclosion rate at 50 uM, po via food to female and male flies and measured in F1 generation flies after 15 days; type: organism-based; settings: in vivo, 360 h, time 15 day
How it was run: (§3)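 Ten virgin female and male Oregon R+ flies crossed on food containing compound (1, 10, 50, 100 or 200 μM), held at 24 ± 1 °C; F1 generation followed 15 days; percent eclosion versus untreated controls; Dunnett's multiple comparisons.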

[14] = system: Drosophila; assay: Toxicity in wild-type Drosophila assessed as reduction in eclosion rate at 200 uM, po via food to female and male flies and measured in F1 generation flies after 15 days; type: organism-based; parameters: scale not given: the % may be the effect or the level left; settings: in vivo, 360 h, time 15 day; how it was run: as §3
[15] = Half life in male Wistar rat at 10 mg/kg, po measured up to 24 hrs by HPLC analysis; type: ADME, organism-based; settings: in vivo
How it was run: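 Overnight-fasted male Wistar rats, 200–250 g, single 10 mg kg−1 p.o. in 0.3% sodium CMC; blood at 0, 0.5, 1, 2, 4, 8, 16, 24 h into heparin tubes; plasma MeOH-extracted, HPLC (MeOH:H2O 85:15, 254 nm) against calibration curve; extravascular non-compartmental analysis; mean ± SD (n = 3).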

[16] = system: Drosophila; assay: Toxicity in wild-type Drosophila assessed as reduction in eclosion rate at 100 uM, po via food to female and male flies and measured in F1 generation flies after 15 days; type: organism-based; parameters: scale not given: the % may be the effect or the level left; settings: in vivo, 360 h, time 15 day; how it was run: as §3

Row | Structure (SMILES) | IC50 [1] [µM] | Activity [2] [mm] | UI [3] | Activity [4] | Activity [5] [%] | UI [6] | Activity [7] | Activity [8] | Activity [9] | AUC [10] [µg/mL/h] | GI50 [11] [nM] | Activity [12] | Activity [13] [%] | Activity [14] [%] | half-life [15] [min] | Activity [16] [%]
1 | O=[N+]([O-])c1ccc(-c2nnc(CN3CCN(C(c4ccccc4)c4ccc(Cl)cc4)CC3)o2)cc1 (stereo not given) | 9.16 | 5.25 | 1.041 | Active | 64.36 | 9.37 | Non-toxic | Non-toxic | Non-toxic |  |  |  |  |  |  | 
2 | Clc1ccc(-c2nnc(CN3CCN(C(c4ccccc4)c4ccc(Cl)cc4)CC3)o2)cc1 (stereo not given) | 7.87 | 5.63 | 0 | Active | 70.21 | 1.875 | Non-toxic | Non-toxic | Non-toxic | 32.06 | 1220 | Active | > 70 | 24 | 127 | 41
